{"source": "ChEMBL document CHEMBL4699650", "about": "“SAR Investigation and Discovery of Water-Soluble 1-Methyl-1,4-dihydroindeno[1,2-c]pyrazoles as Potent Tubulin Polymerization Inhibitors” (J Med Chem, 2020)", "key": {"HepG2 [1]": {"system": "HepG2", "assay": "Induction of apoptosis in human HepG2 cells assessed as necrotic cells at 20 nM incubated for 24 hrs by Annexin V-PE and 7-AAD staining based flow cytometry (reference value: 0.34 %)", "format": "functional", "procedure,_shortened": "(§1)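 HepG2 cells seeded at 3 × 10⁵ cells/well, adhered overnight, exposed at 5, 10 or 20 nM for 12 or 24 h. Harvested into Annexin V binding buffer and stained with annexin V-PE and 7-AAD for 15 min at room temperature in the dark, then analysed by flow cytometry. Gates: live (−/−), early apoptotic (+/−), late apoptotic (+/+), necrotic (−/+).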"}, "HepG2 [2]": {"system": "HepG2", "assay": "Induction of apoptosis in human HepG2 cells assessed as live cells at 5 nM incubated for 12 hrs by Annexin V-PE and 7-AAD staining based flow cytometry (reference value: 92.1%)", "format": "functional", "procedure,_shortened": "as §1"}, "HepG2 [3]": {"system": "HepG2", "assay": "Inhibition of cell migration in human HepG2 cells at 10 nM measured after 24 hrs by inverted light microscopy method based wound healing assay relative to control", "format": "functional", "procedure,_shortened": "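Confluent HepG2 monolayer (seeded 3 × 10⁵ cells/well) scratched with a pipette tip and washed with PBS. Incubated in serum-free DMEM with compound at 2.5, 5 or 10 nM for 24 h; CA-4 run in parallel, DMSO as vehicle. Wound imaged at 0 and 24 h by inverted microscope and compared with control.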"}, "HepG2 [4]": {"system": "HepG2", "assay": "Induction of cell cycle arrest in human HepG2 cells assessed as accumulation in G2/M phase at 10 nM incubated for 24 hrs by propidium iodide staining based flow cytometry (reference value: 12.59%)", "format": "functional"}, "HepG2 [5]": {"system": "HepG2", "assay": "Induction of apoptosis in human HepG2 cells assessed as necrotic cells at 20 nM incubated for 12 hrs by Annexin V-PE and 7-AAD staining based flow cytometry (reference value: 0.55 %)", "format": "functional", "procedure,_shortened": "as §1"}, "HepG2 [6]": {"system": "HepG2", "assay": "Antitumor activity against human HepG2 cells xenografted in iv dosed Balb/c nude mouse assessed as tumor growth inhibition administered every 2 days for 21 days", "format": "functional, organism-based", "settings": "time 21.0 day", "procedure,_shortened": "(§2)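 Nude mice received 200 μL PBS containing HepG2 at 1 × 10⁷ cells/mL subcutaneously in the right armpit. Randomised at 90 mm³ tumour volume, five per group. Compound given iv as a 2.0 mg/mL solution in distilled water, 5 or 10 mg/kg every two days for 21 days, with a water vehicle group. Tumour volume (L × W²/2) and body weight recorded every 3 days. Inhibition = (1 − RTV treated/RTV vehicle) × 100%.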"}, "[7]": {"assay": "Inhibition of porcine brain tubulin polymerization measured every 60 sec for 60 mins in presence of GTP by fluorescence assay", "design": "species or system Sus scrofa", "procedure,_shortened": "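Fluorescence kit assay using 2 mg/mL porcine brain tubulin with 2 mM MgCl₂, 0.5 mM EGTA, 1 mM GTP and 15% glycerol. Compound at various concentrations preincubated 1 min at 37 °C before adding the tubulin mix. Read at ex 355/em 460 nm every 60 s for 60 min. IC50 is the concentration giving 50% inhibition at 60 min; mean ± SD of ≥3 independent experiments.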"}, "HepG2 [8]": {"system": "HepG2", "assay": "Induction of apoptosis in human HepG2 cells assessed as live cells at 20 nM incubated for 12 hrs by Annexin V-PE and 7-AAD staining based flow cytometry (reference value: 92.1%)", "format": "functional", "procedure,_shortened": "as §1"}, "HepG2 [9]": {"system": "HepG2", "assay": "Induction of cell cycle arrest in human HepG2 cells assessed as accumulation in G1 phase at 5 nM incubated for 24 hrs by propidium iodide staining based flow cytometry (reference value: 60.76%)", "format": "functional"}, "HepG2 [10]": {"system": "HepG2", "assay": "Induction of apoptosis in human HepG2 cells assessed as increase in Bax expression incubated for 24 hrs by Western blot analysis", "format": "functional, cell-based", "settings": "dose nM 2.5-20, time 24.0 hrs", "procedure,_shortened": "(§3)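 Lysates (20 μg protein) separated by 10% PAGE and blotted to PVDF. Probed for Bax, Bcl-2, cleaved caspase-3 and cleaved PARP, detected by ECL and quantified by densitometry.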"}, "HepG2 [11]": {"system": "HepG2", "assay": "Induction of apoptosis in human HepG2 cells assessed as live cells at 20 nM incubated for 24 hrs by Annexin V-PE and 7-AAD staining based flow cytometry (reference value: 93.2%)", "format": "functional", "procedure,_shortened": "as §1"}, "HepG2 [12]": {"system": "HepG2", "assay": "Induction of apoptosis in human HepG2 cells assessed as live cells at 5 nM incubated for 24 hrs by Annexin V-PE and 7-AAD staining based flow cytometry (reference value: 93.2%)", "format": "functional", "procedure,_shortened": "as §1"}, "HepG2 [13]": {"system": "HepG2", "assay": "Antitumor activity against human HepG2 cells xenografted in Balb/c nude mouse assessed as reduction in tumor volume at 5 mg/kg, iv administered every 2 days for 21 days and measured at 3 days interval during compound dosing", "format": "functional", "design": "scale not given: the % may be the effect or the level left", "settings": "time 21 day", "procedure,_shortened": "as §2"}, "[14]": {"assay": "Lipophilicity, log P of the compound in DMSO and n-octanol at pH 7.4 incubated for 10 hrs under stirred condition by HPLC analysis", "format": "physicochemical", "settings": "n-octanol / aqueous phase pH 7.4, pH 7.4", "procedure,_shortened": "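Partition between n-octanol and water: mixture stirred at room temperature for 10 h, then left at 4 °C overnight. Each phase analysed separately by HPLC on a C18 column. Log P taken from the ratio of peak areas in n-octanol and water.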"}, "HCT-116": {"system": "HCT-116", "assay": "Antiproliferation activity against human HCT116 cells assessed as cell growth inhibition measured after 72 hrs by MTT assay", "format": "functional", "procedure,_shortened": "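Cells grown in RPMI-1640 with 10% FBS at 37 °C, 5% CO2, seeded at 4−7 × 10³ cells/well and left to adhere overnight. Exposed to a range of concentrations for 72 h, then MTT (2.5 mg/mL stock) added for 4 h. Formazan dissolved in DMSO and absorbance read at 570 nm. GI50 taken as the concentration giving 50% growth inhibition, reported as mean ± SD of at least three independent experiments.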"}, "[15]": {"assay": "Toxicity in Balb/c nude mouse xenografted with human HepG2 cells assessed as change in body weight at 5 mg/kg, iv administered every 2 days for 21 days (reference value: 7.8 % )", "format": "organism-based", "settings": "in vivo, 504 h, time 21 day"}, "HepG2 [16]": {"system": "HepG2", "assay": "Induction of apoptosis in human HepG2 cells assessed as early apoptotic cells at 20 nM incubated for 12 hrs by Annexin V-PE and 7-AAD staining based flow cytometry (reference value: 4.52%)", "format": "functional", "procedure,_shortened": "as §1"}, "HepG2 [17]": {"system": "HepG2", "assay": "Induction of cell cycle arrest in human HepG2 cells assessed as accumulation in G2/M phase at 20 nM incubated for 24 hrs by propidium iodide staining based flow cytometry (reference value: 12.59%)", "format": "functional"}, "HepG2 [18]": {"system": "HepG2", "assay": "Induction of apoptosis in human HepG2 cells assessed as early apoptotic cells at 5 nM incubated for 12 hrs by Annexin V-PE and 7-AAD staining based flow cytometry (reference value: 4.52%)", "format": "functional", "procedure,_shortened": "as §1"}, "HepG2 [19]": {"system": "HepG2", "assay": "Antitumor activity against human HepG2 cells xenografted in Balb/c nude mouse assessed as reduction in tumor volume at 10 mg/kg, iv administered every 2 days for 21 days and measured at 3 days interval during compound dosing", "format": "functional", "design": "scale not given: the % may be the effect or the level left", "settings": "time 21 day", "procedure,_shortened": "as §2"}, "HepG2 [20]": {"system": "HepG2", "assay": "Induction of cell cycle arrest in human HepG2 cells assessed as accumulation in G1 phase at 20 nM incubated for 24 hrs by propidium iodide staining based flow cytometry (reference value: 60.76%)", "format": "functional"}, "HepG2 [21]": {"system": "HepG2", "assay": "Induction of apoptosis in human HepG2 cells assessed as necrotic cells at 5 nM incubated for 24 hrs by Annexin V-PE and 7-AAD staining based flow cytometry (reference value: 0.34 %)", "format": "functional", "procedure,_shortened": "as §1"}, "HepG2 [22]": {"system": "HepG2", "assay": "Induction of apoptosis in human HepG2 cells assessed as decrease in Bcl-2 expression incubated for 24 hrs by Western blot analysis", "format": "functional, cell-based", "settings": "dose nM 2.5-20, time 24.0 hrs", "procedure,_shortened": "as §3"}}, "note": "pIC50: −log10 of the molar value."}
{"molecule": "CCOc1cccc(Nc2nn(C)c3c2Cc2cc(OCC)c(OCCCN)cc2-3)c1", "values": [{"measurement": "Activity", "setting": "HepG2 [1]", "result": 0.71, "unit": "%"}, {"measurement": "Activity", "setting": "HepG2 [2]", "result": 90.4, "unit": "%"}, {"measurement": "inhibition at 0.01 µM", "setting": "HepG2 [3]", "result": 58, "unit": "%"}, {"measurement": "Activity", "setting": "HepG2 [4]", "result": 56.07, "unit": "%"}, {"measurement": "Activity", "setting": "HepG2 [5]", "result": 1.36, "unit": "%"}, {"measurement": "Activity", "setting": "HepG2 [6]", "result": "Dose-dependent effect"}, {"measurement": "pIC50", "setting": "[7]", "result": 5.43}, {"measurement": "Activity", "setting": "HepG2 [8]", "result": 77.7, "unit": "%"}, {"measurement": "Activity", "setting": "HepG2 [9]", "result": 49.56, "unit": "%"}, {"measurement": "Activity", "setting": "HepG2 [10]", "result": "Dose-dependent effect"}, {"measurement": "Activity", "setting": "HepG2 [11]", "result": 50.2, "unit": "%"}, {"measurement": "Activity", "setting": "HepG2 [12]", "result": 85.6, "unit": "%"}, {"measurement": "Activity", "setting": "HepG2 [13]", "result": 54, "unit": "%"}, {"measurement": "logD at 10 h", "setting": "[14]", "result": 1.7}, {"measurement": "GI50", "setting": "HCT-116", "result": 2.4, "unit": "nM"}, {"measurement": "Activity", "setting": "[15]", "result": 8.4, "unit": "%"}, {"measurement": "Activity", "setting": "HepG2 [16]", "result": 14.5, "unit": "%"}, {"measurement": "Activity", "setting": "HepG2 [17]", "result": 88.46, "unit": "%"}, {"measurement": "Activity", "setting": "HepG2 [18]", "result": 5.66, "unit": "%"}, {"measurement": "Activity", "setting": "HepG2 [19]", "result": 68, "unit": "%"}, {"measurement": "Activity", "setting": "HepG2 [20]", "result": 3.11, "unit": "%"}, {"measurement": "Activity", "setting": "HepG2 [21]", "result": 0.32, "unit": "%"}, {"measurement": "Activity", "setting": "HepG2 [22]", "result": "Dose-dependent effect"}]}
